Molecules are shown by their SMILES.

Holding throughout (details): in vivo
In series [1] the test system is Heart. The series is described as follows: Biodistribution in heart of B16F0 tumor bearing C57BL/6J mouse at 0.37-0.74 MBq, iv after 48 hrs. It counts as ADME, organism-based. An outline of the steps:
(§1)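 Female C57BL/6J mice (15-18 g) were given B16F0 cells subcutaneously in the left flank (0.1 mL of 3 × 10⁶ viable cells/mL in Ca²⁺/Mg²⁺-free PBS) at 6-7 weeks and used after ten days. [¹²³I]benzamide (0.37-0.74 MBq, 100 µL, saline) was injected via the tail vein. Groups of n = 5 were killed by CO₂ and cervical dislocation. Organs were weighed and γ-counted, and the carcass was counted too.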

The test system of series [2] is Brain. The series is described as follows: Biodistribution in brain of B16F0 tumor bearing C57BL/6J mouse at 0.37-0.74 MBq, iv after 24 hrs. It counts as ADME, organism-based. A digest of the protocol: as §1
Series [3] has as its system Liver. Put plainly: Biodistribution in liver of B16F0 tumor bearing C57BL/6J mouse at 0.37-0.74 MBq, iv after 24 hrs in presence of haloperidol. It counts as ADME, organism-based. A digest of the protocol:
(§2)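 Haloperidol blocking in B16F0-bearing C57BL/6J mice: 1 mg/kg haloperidol was given iv 5 min before the iv [¹²³I]benzamide (0.37-0.74 MBq). Groups of n = 5 were killed at 1 or 24 h. Tissues were weighed and γ-counted as in the biodistribution study and compared with untreated controls by one-way ANOVA, with p < 0.01 taken as significant.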

In series [4] the test system is Lung. The series is described as follows: Biodistribution in lung of B16F0 tumor bearing C57BL/6J mouse at 0.37-0.74 MBq, iv after 24 hrs in presence of haloperidol. It is filed as ADME, organism-based. A digest of the protocol:
as §2

Series [5] is described as follows: Biodistribution in melanoma of B16F0 tumor bearing C57BL/6J mouse at 0.37-0.74 MBq, iv after 72 hrs. It counts as ADME, organism-based, B16-F0. A digest of the protocol:
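Female C57BL/6J mice (15-18 g) carrying s.c. B16F0 flank tumors (0.1 mL of 3 × 10⁶ viable cells per mL in Ca²⁺/Mg²⁺-free PBS, inoculated at 6-7 weeks, used 10 days later). [¹²³I]tracer 0.37-0.74 MBq in saline, 100 µL, tail-vein i.v. Groups of n = 5 killed at 1-72 h. Organs weighed and γ-counted, carcass activity also counted, values as %ID/g.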

In series [6] the test system is Blood. Put plainly: Biodistribution in blood of B16F0 tumor bearing C57BL/6J mouse at 0.37-0.74 MBq, iv after 48 hrs. It counts as ADME, organism-based. An outline of the steps: as §1
Series [7] has as its system Kidney. The series is described as follows: Biodistribution in kidney of B16F0 tumor bearing C57BL/6J mouse at 0.37-0.74 MBq, iv after 6 hrs. It is filed as ADME, organism-based. A digest of the protocol: as §1
Series [8] relates to Blood. The series is described as follows: Biodistribution in blood of B16F0 tumor bearing C57BL/6J mouse at 0.37-0.74 MBq, iv after 1 hr. It counts as ADME, organism-based. A digest of the protocol:
as §1

The test system of series [9] is Liver. The series is described as follows: Biodistribution in liver of B16F0 tumor bearing C57BL/6J mouse at 0.37-0.74 MBq, iv after 48 hrs. It is filed as ADME, organism-based. An outline of the steps:
as §1

Series [10] deals with Blood. The series is described as follows: Biodistribution in blood of B16F0 tumor bearing C57BL/6J mouse at 0.37-0.74 MBq, iv after 72 hrs. It is filed as ADME, organism-based. A digest of the protocol:
as §1

The subject of series [11] is Lung. The series is described as follows: Biodistribution in lung of B16F0 tumor bearing C57BL/6J mouse at 0.37-0.74 MBq, iv after 3 hrs. It is filed as ADME, organism-based. An outline of the steps:
as §1

The nature of series [12]: Biodistribution in melanoma of B16F0 tumor bearing C57BL/6J mouse at 0.37-0.74 MBq, iv after 24 hrs. It is filed as ADME, organism-based, B16-F0. A digest of the protocol:
as §1

Series [13] has as its system Liver. Put plainly: Biodistribution in liver of B16F0 tumor bearing C57BL/6J mouse at 0.37-0.74 MBq, iv after 1 hr. It is filed as ADME, organism-based. A digest of the protocol:
as §1

The test system of series [14] is Kidney. The series is described as follows: Biodistribution in kidney of B16F0 tumor bearing C57BL/6J mouse at 0.37-0.74 MBq, iv after 24 hrs in presence of haloperidol. It is filed as ADME, organism-based. A digest of the protocol: as §2
Series [15] concerns Kidney. The series is described as follows: Biodistribution in kidney of B16F0 tumor bearing C57BL/6J mouse at 0.37-0.74 MBq, iv after 72 hrs. It counts as ADME, organism-based. An outline of the steps: as §1
Series [16] can be described thus: Biodistribution in melanoma of B16F0 tumor bearing C57BL/6J mouse at 0.37-0.74 MBq, iv after 1 hr. It is filed as ADME, organism-based, B16-F0. A digest of the protocol: as §1
For series [17], the system named is Brain. Put plainly: Biodistribution in brain of B16F0 tumor bearing C57BL/6J mouse at 0.37-0.74 MBq, iv after 1 hr in presence of haloperidol. It is filed as ADME, organism-based.
The subject of series [18] is Brain. The series is described as follows: Biodistribution in brain of B16F0 tumor bearing C57BL/6J mouse at 0.37-0.74 MBq, iv after 72 hrs. It counts as ADME, organism-based. A digest of the protocol: as §1
Series [19] deals with Liver. The series is described as follows: Biodistribution in liver of B16F0 tumor bearing C57BL/6J mouse at 0.37-0.74 MBq, iv after 24 hrs. It counts as ADME, organism-based. A digest of the protocol:
as §1

For series [20], the system named is Blood. Put plainly: Biodistribution in blood of B16F0 tumor bearing C57BL/6J mouse at 0.37-0.74 MBq, iv after 6 hrs. It counts as ADME, organism-based. An outline of the steps:
as §1

For series [21], the system named is Liver. The series is described as follows: Biodistribution in liver of B16F0 tumor bearing C57BL/6J mouse at 0.37-0.74 MBq, iv after 6 hrs. It is filed as ADME, organism-based. An outline of the steps: as §1
Series [22] concerns Heart. The series is described as follows: Biodistribution in heart of B16F0 tumor bearing C57BL/6J mouse at 0.37-0.74 MBq, iv after 6 hrs. It is filed as ADME, organism-based. An outline of the steps: as §1

For `CCCCN(C)CCCCNC(=O)c1cc([123I])c(NC(C)=O)cc1OC`, the Drug uptake is 0.13 % ID/g in [1]; 0.01 % ID/g in [2]; 0.3 % ID/g in series [3]; 0.02 % ID/g in series [4]; 2.2 % ID/g in [5]; 0.04 % ID/g in series [6]. The Drug uptake in series [7] came to 1.2 % ID/g; in series [8], 1.2 % ID/g; in [9], 0.38 % ID/g; in series [10], 0.05 % ID/g; in [11], 0.95 % ID/g; in series [12], 6.1 % ID/g. The Drug uptake came to 16.8 % ID/g in [13]; 0.03 % ID/g in [14]; 0.1 % ID/g in series [15]; 5.6 % ID/g in series [16]; 0.06 % ID/g in [17]; 0.01 % ID/g in [18]. Besides, the Drug uptake worked out at 0.47 % ID/g in [19], 0.71 % ID/g in series [20], 1.8 % ID/g in [21] and 0.54 % ID/g in series [22].

(Values after ChEMBL document CHEMBL1146219, “Synthesis and evaluation of novel radioiodinated benzamides for malignant melanoma” (J Med Chem, 2007).)
